Only some compounds are listed: those with a hit (about 2.4% of all), similar ones and a draw of the others.
PP5 inh – PP5 (human) phosphatase inhibition. hit rate 0.18% among 320,000. inhibition, % at 6.7 µM. purified PP5c, OMFP substrate fluorescence;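 active = inhibition above the campaign's mean inhibition across all tested compounds plus 3 SD, cut at about 9.5% in these data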;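 note: 0% = DMSO only and 100% = 100 µM cantharidin control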
T cruzi repl – T. cruzi replication inhibition. inhibition, % (concentration not given with the values). T. cruzi beta-gal in NIH3T3, luminescence, 90 h. hit rate 1.4% among 300,000;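 active = mean inhibition across valid replicates above about 55%, limit read from the data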;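 note: signal also drops with host cell toxicity which is not excluded here; 0% = plate median of DMSO wells and 100% = zero luminescence signal; higher percent means less beta-gal luminescence so fewer parasites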
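assay system = mouse NIH/3T3 fibroblasts infected with β-gal-expressing T. cruzi Tulahuen C4 | input = 5,000 NIH/3T3 host cells per well | buffer or medium = DMEM plus 2% FBS | timing = 3 h host attachment, then at least 90 h co-culture | measured by = GalScreen luminescence, 60 min | evaluation = luminescence reflecting intracellular parasite burden, expressed as percent inhibition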
p-CIP stab down – p/CIP protein destabilization; Q05BA5; F442A p/CIP-EGFP cells, EGFP fluorescence, 16 h; decrease of EGFP signal, % at 10 µM; hit rate 0.01% among 290,000; AID 1984;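 active = EGFP signal decrease of at least 30% at 10 µM or well 3 SD below plate mean, unless failing retest; inactive = the rest, including hits failing retest or dose response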
Target sequence (Q05BA5 1-1403): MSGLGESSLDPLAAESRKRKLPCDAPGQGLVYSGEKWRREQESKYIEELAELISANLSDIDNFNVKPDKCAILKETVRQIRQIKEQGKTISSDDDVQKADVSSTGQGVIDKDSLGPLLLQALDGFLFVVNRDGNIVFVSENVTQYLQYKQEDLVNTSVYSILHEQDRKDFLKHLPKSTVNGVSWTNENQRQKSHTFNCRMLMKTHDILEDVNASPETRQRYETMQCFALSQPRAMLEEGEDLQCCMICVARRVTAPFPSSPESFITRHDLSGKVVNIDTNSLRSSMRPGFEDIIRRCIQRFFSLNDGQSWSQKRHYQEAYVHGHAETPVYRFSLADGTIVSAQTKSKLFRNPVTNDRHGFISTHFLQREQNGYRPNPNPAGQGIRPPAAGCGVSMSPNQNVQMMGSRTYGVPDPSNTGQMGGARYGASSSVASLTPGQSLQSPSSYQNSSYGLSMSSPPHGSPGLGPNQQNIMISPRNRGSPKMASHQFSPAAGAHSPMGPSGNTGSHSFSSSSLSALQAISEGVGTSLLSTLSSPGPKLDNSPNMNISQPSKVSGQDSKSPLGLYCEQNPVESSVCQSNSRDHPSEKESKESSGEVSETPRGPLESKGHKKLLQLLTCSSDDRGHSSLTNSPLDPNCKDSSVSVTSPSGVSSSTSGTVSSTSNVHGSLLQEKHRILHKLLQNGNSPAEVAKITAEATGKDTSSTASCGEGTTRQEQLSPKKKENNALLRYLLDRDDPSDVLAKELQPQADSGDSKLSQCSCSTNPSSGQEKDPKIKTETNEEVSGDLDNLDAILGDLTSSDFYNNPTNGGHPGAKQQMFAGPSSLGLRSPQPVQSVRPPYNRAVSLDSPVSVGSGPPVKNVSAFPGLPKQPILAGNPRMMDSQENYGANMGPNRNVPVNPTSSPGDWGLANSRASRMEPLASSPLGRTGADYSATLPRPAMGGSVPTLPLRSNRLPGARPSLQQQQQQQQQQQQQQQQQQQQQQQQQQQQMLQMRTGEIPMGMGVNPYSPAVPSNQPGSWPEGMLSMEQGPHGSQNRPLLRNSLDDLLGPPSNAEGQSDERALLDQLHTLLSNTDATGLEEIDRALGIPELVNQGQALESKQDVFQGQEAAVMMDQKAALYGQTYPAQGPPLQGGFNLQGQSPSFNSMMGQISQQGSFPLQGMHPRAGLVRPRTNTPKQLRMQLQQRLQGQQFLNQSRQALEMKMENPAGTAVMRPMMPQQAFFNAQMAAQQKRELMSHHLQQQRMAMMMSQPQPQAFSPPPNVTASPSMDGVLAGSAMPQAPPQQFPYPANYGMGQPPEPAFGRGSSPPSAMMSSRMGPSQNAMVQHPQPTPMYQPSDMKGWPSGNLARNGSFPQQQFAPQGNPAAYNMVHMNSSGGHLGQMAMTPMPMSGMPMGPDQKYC
GASC-1 inh – human JMJD2C demethylase inhibition | hit rate 0.069% among 330,000 | Q9H3R0 | GST-JMJD2C(1-420) H3K9me3 demethylation, DELFIA europium | inhibition, % at 2.35 µM;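 active = more than half of a compound's replicate wells show inhibition beyond 50%, single wells judged on their own value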;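 note: signal counts dimethyl H3K9 product captured on neutravidin plate; 0% = median of DMSO wells and 100% = 0.3 times that DMSO median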
CTSL1 counter – counter-screen for PFM18AAP inhibitors: inhibitors of F. hepatica cathepsin L1 | inhibition, % at 5.96 µM | recombinant F. hepatica cathepsin L1, Z-Leu-Arg-MCA fluorescence | AID 1906 | hit rate 0.49% among 300,000;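 active = inhibition above the mean of all tested compounds plus 3 SD, set per screening campaign, cut at about 17% in these data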;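 note: 0% = plate median of test compound wells and 100% = 1 µM Z-Phe-Ala-diazomethylketone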
Cardio protect – protects H9c2 cardiomyocytes from peroxide injury | H2O2 injury protection, ATPLite, 2 h | protection from H2O2 cell death, % at 20 µM | hit rate 0.63% among 360,000 | AID 588492;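 active = compounds giving at least 50% protection of heart cells from peroxide-induced death in the single-dose screen, raw or plate-pattern-corrected value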;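 note: 0% = DMSO wells with peroxide and 100% = DMSO wells without peroxide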
PP5 conf – confirmation of human PP5 phosphatase inhibitors | shares compounds with PP5 inh | Purified PP5, fluorogenic phosphatase substrate, fluorescence | inhibition, % at 6.7 µM | hit rate 22% among 460; in the data active = inhibition above about 9.5%
PP1 inh counter – inhibits human PP1 phosphatase in PP5 counter-screen; shares compounds with PP5 inh; PP1 enzyme, fluorescent phosphatase substrate; inhibition, % at 6.7 µM; hit rate 4% among 460; AID 2355; in the data active = inhibition above about 16%
The depositor's hits bear a star; . = not tested or not shown.

SMILES	PP5 inh	T cruzi repl	p-CIP stab down	GASC-1 inh	CTSL1 counter	Cardio protect	PP5 conf	PP1 inh counter
CCOc1ccc(N(CC(=O)Nc2c(C)cccc2C)S(=O)(=O)c2c(C)[nH]c(=O)[nH]c2=O)cc1	12.2*	1.2	-6.6	23.7	-0.2	-0.2	-7.2	-6.3
CC(C)C[C@H](NC(=O)c1[nH]cnc1C(=O)N[C@@H](C)C(=O)OC(C)(C)C)C(=O)OC(C)(C)C	10.8*	-0.9	-2.3	-10.0	5.6	2.9	6.8	7.5
COc1ccc(Br)cc1CNC(=O)CN1C(=O)C(c2ccccc2)Oc2cccnc21 (stereo not drawn)	1.6	35.7	-6.7	-10.8	-1.8	-4.8	.	.
Oc1ccccc1NCC(O)Cn1ccc2ccccc21 (stereo not drawn)	9.8*	19.6	-9.7	48.9	-1.5	-19.1	4.1	-1.6
Cc1ccc(C(C)(C)C)cc1S(=O)(=O)Nc1cccc(C(=O)N2CCN(c3ccccn3)CC2)c1	.	.	.	.	.	-1.2	.	.
CCOC(=O)C1=C(COC(=O)Cc2c(F)cccc2Cl)NC(=O)NC1C (stereo not drawn)	2.3	.	.	3.9	.	0.9	.	.
Cc1ccc(-c2nnc(Nc3ccccc3)c3ccccc23)cc1S(=O)(=O)NCC1CCCO1 (stereo not drawn)	2.4	24.8	-10.8	1.6	0.1	28.7	.	.
O=C1CC(N2CCN(c3ccc(Cl)cc3)CC2)C(=O)N1c1ccccc1 (stereo not drawn)	10.3*	-2.0	-0.7	17.1	-2.5	2.5	-2.0	-3.0
COc1cc2c(cc1OC)C(c1ccc(Br)cc1)N(C(=O)c1ccccc1C(=O)O)CC2 (stereo not drawn)	0.5	-14.5	-6.4	-5.7	-1.5	4.2	.	.
CC(=O)c1ccc(NC(=O)CSc2nc(C3CC3)nc3ccccc23)cc1	1.2	6.6	-11.3	2.3	1.1	-10.1	.	.
COc1ccc(C2CC(c3cccs3)=NN2S(C)(=O)=O)cc1OC (stereo not drawn)	-0.3	.	-4.5	0.5	-0.6	-8.6	.	.
Cc1ccc(/C(O)=C2\C(=O)C(=O)N(C)C2c2ccc(Br)cc2)cc1 (stereo not drawn)	10.4*	-7.4	5.9	-8.1	-0.1	2.2	-6.6	-2.3
CC1=NN(c2ccccc2)C(=O)/C1=C\C=C1/N(C)c2ccccc2C1(C)C	10.2*	11.6	-21.9	5.1	5.3	-3.2	8.8	6.7
O=C(N/N=C\c1c(O)ccc2ccccc12)c1ccc(Cn2cccn2)o1	18.5*	14.2	-18.3	13.3	2.4	44.5	-3.5	14.9
Nc1ccc(O)cc1	10.9*	1.7	.	-26.5	96.1*	.	5.2	-1.8
N#Cc1c(NC(=O)c2ccccc2Cl)n(Cc2ccccc2)c2nc3ccccc3nc12	5.6	.	-6.3	13.2	2.4	-17.8	.	.
O=[N+]([O-])c1ccc(O)c(-c2nn[nH]n2)c1	30.3*	-4.6	-19.7	34.2	-1.1	3.6	18.1*	-5.0
COc1cccc(CSCC(=O)NCCc2ccccc2)c1OC	10.4*	4.4	2.1	1.1	-0.5	1.4	-4.6	-5.0
Cc1nc(C(F)(F)F)ccc1C(=O)N1CCC(C)(C(=O)NS(=O)(=O)C2CC2)C1 (stereo not drawn)	.	.	.	.	.	1.5	.	.
Cc1ccc(C)c(NC(=O)Cc2nc(CNCC(C)C)cs2)c1	-1.4	-8.9	-7.3	-12.8	4.7	4.5	.	.
CCc1c(C(=O)NCCc2ccc(OC)c(OC)c2)[nH]c(C)c1C(C)=O	12.5*	-9.3	-5.1	-2.6	-1.5	2.7	-6.1	-4.0
O=C(NCc1ccco1)/C(=C/c1ccccc1F)NC(=O)c1ccccc1	0.8	-14.0	5.9	2.8	4.5	2.4	.	.
COc1ccc(C=C2CS(=O)(=O)CC(=Cc3ccc(OC)cc3)C2=O)cc1	.	.	.	.	.	-12.6	.	.
Cc1ccc2c(Cl)c(C(=O)NCc3cccnc3)sc2c1	10.7*	28.0	3.7	0.9	4.4	-3.1	-3.6	-1.5
CCCCCNC(=O)CC1Nc2c3ccccc3nc(=S)n2C1=O (stereo not drawn)	9.9*	-10.6	-7.0	1.8	-2.7	-5.9	-5.3	-3.5
